Measurements: ChEMBL document CHEMBL1240482, “Synthesis and antiproliferative evaluation of certain indeno[1,2-c]quinoline derivatives. Part 2” (J Med Chem, 2010)

Legend:
Homo sapiens = species: Homo sapiens; assay: Inhibition of human topoisomerase 2 assessed as decrease in pBR322 mobility on agarose gel at 10 uM by electrophoresis
Method in brief: (§1)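 Enzyme preincubated with compound before DNA addition; reaction run 30 min at 37 °C and stopped with SDS. Products resolved on 1% agarose, stained with ethidium bromide, quantified by densitometry.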

[1] = Clearance in CD1 mouse at 2 mg/ kg, iv; format: ADME, organism-based; parameters: dose 2 mg/ kg, route intravenous; details: in vivo
Method in brief: (§2)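 Fasted male CD-1 (Crl.) mice, 22-24 g; single tail-vein bolus of 2.0 mg/kg in PEG400/ethanol/water (30/5/65), 10 mL/kg. Cardiac-puncture blood into K-EDTA at 0-27 h, three mice per time point; plasma analysed by LC-MS/MS after acetonitrile precipitation. Parameters calculated from mean plasma concentrations.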

[2] = Inhibition of human topoisomerase 2 assessed as decrease in pBR322 mobility on agarose gel by electrophoresis; method in brief: as §1
[3] = Cytotoxicity against human BT-483 cells after 48 hrs by MTT assay; format: functional; details: BT-483, 48 h
Method in brief: (§3)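 Cells grown in DMEM with 10% FBS at 37 °C and 5% CO2, seeded at 5 × 10^3 per well and allowed 24 h before drug. Serial dilutions from DMSO stocks applied for 48 h. MTT (2 mg/mL in PBS) added for 2 h, formazan dissolved in DMSO, absorbance read at 570 nm. GI50 interpolated by linear regression from at least three points in the 20-80% range; three independent experiments.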

[4] = Cell cycle arrest in human BT-483 cells assessed as accumulation at sub-G1 phase at 3 uM after 24 hrs by flow cytometry; format: functional, cell-based
Method in brief: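 BT483 cells exposed to 0, 1, 3 or 10 μM for 24 h, then stained with propidium iodide and analysed for DNA content by flow cytometry. The subdiploid (sub-G1) peak, expressed as a percentage of the whole population, is scored as apoptotic.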

Mus musculus [5] = assay: Toxicity to BALB/c mouse assessed as survival rate at 20 mg/kg, iv; format: organism-based; parameters: dose 20 mg/kg, route intravenous; details: in vivo
Method in brief: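 Balb/C athymic nude mice (6-8 weeks, ~20 g) bearing subcutaneous BT483 breast xenografts (0.5 × 10^6 cells). Treatment began at ~500 mm3 tumour volume: cosolvent formulation diluted in 5% dextrose, iv at 10 or 20 mg/kg once daily for 14 days; controls received vehicle. 3 animals per group. Survival was assessed by Kaplan-Meier analysis at study end, p < 0.05.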

[6] = Half life in CD1 mouse at 20 mg/ kg, po; format: ADME, organism-based; parameters: dose 20 mg/ kg, route oral; details: in vivo
Method in brief: (§4)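 Male CD-1 (Crl.) mice, 22-24 g, fasted 4 h before dosing; single oral gavage of 20 mg/kg as a suspension in 0.5% methylcellulose/water, 10 mL/kg. Cardiac-puncture plasma (K-EDTA) taken predose to 27 h, three mice per time point; LC-MS/MS quantification.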

[7] = Mean retention time in CD1 mouse at 20 mg/ kg, po; format: ADME, organism-based; parameters: dose 20 mg/ kg, route oral; details: in vivo; method in brief: as §4
[8] = Oral bioavailability in CD1 mouse at 20 mg/ kg, po; format: ADME, organism-based; details: in vivo; method in brief: as §4
[9] = target: T1, DNA topoisomerase 1 (Homo sapiens) (UniProt P11387); assay: Inhibition of human topoisomerase 1 assessed as decrease in pBR322 mobility on agarose gel at 10 uM by electrophoresis; method in brief: as §1
T1 sequence (whole entry): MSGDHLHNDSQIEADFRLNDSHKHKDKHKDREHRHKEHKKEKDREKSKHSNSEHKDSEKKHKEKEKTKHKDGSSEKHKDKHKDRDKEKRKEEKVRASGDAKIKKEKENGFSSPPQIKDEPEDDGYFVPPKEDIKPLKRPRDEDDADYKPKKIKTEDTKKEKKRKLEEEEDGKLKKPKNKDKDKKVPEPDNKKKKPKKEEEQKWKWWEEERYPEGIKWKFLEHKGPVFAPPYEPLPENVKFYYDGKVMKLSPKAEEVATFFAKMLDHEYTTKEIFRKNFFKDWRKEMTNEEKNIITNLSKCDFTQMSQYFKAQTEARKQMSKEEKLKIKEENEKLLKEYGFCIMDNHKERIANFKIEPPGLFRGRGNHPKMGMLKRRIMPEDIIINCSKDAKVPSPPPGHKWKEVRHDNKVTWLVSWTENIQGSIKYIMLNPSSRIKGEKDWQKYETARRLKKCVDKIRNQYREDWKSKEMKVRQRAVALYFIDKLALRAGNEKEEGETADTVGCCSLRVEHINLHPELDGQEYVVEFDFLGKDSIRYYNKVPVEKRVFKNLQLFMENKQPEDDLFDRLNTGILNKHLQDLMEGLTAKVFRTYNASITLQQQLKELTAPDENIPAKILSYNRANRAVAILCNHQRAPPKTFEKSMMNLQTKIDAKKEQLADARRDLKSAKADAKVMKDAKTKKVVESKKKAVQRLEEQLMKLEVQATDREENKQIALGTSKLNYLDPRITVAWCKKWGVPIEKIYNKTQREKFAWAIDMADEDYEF

[10] = Cytotoxicity against human SKHep cells after 48 hrs by MTT assay; format: functional; method in brief: as §3
Mus musculus [11] = assay: Toxicity to BALB/c mouse assessed as change in glutamic pyruvate transaminase at 20 mg/kg, iv; format: organism-based; parameters: dose 20 mg/kg, route intravenous; details: in vivo
Method in brief: (§5)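 BALB/c mice, 3 per group, randomized by body weight (stratified). Dosed iv via tail vein at 10, 20 or 40 mg/kg in PEG 400/ethanol/water (20/20/60), once every 3 days for 2 weeks; solvent controls. Weighed throughout. After a 24 h fast, heart blood was drawn under ether; GOT, GPT, BUN and creatinine were measured on an analyzer. Liver and kidney taken for H&E.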

[12] = Half life in CD1 mouse at 2 mg/ kg, iv; format: ADME, organism-based; parameters: dose 2 mg/ kg, route intravenous; details: in vivo; method in brief: as §2
SAS = assay: Selectivity index, ratio of IC50 for human Detroit 551 cells to IC50 for human SAS cells; format: functional
HeLa [13] = assay: Cytotoxicity against human HeLa cells after 48 hrs by MTT assay; format: functional; method in brief: as §3
A549 = assay: Cytotoxicity against human A549 cells after 48 hrs by MTT assay; format: functional; details: A549, 48 h; method in brief: as §3
[14] = Mean retention time in CD1 mouse at 2 mg/ kg, iv; format: ADME, organism-based; parameters: dose 2 mg/ kg, route intravenous; details: in vivo; method in brief: as §2
PC-3 = assay: Cytotoxicity against human PC3 cells after 48 hrs by MTT assay; format: functional; details: PC-3, 48 h; method in brief: as §3
[15] = Apparent volume of distribution in CD1 mouse at 2 mg/ kg, iv; format: ADME, organism-based; parameters: dose 2 mg/ kg, route intravenous; details: in vivo, read-out: Vz; method in brief: as §2
Detroit 551 [16] = assay: Selectivity index, ratio of IC50 for human Detroit 551 cells to IC50 for human A549 cells; format: functional
Mus musculus [17] = assay: Toxicity to BALB/c mouse assessed as change in blood urea nitrogen at 20 mg/kg, iv; format: organism-based; parameters: dose 20 mg/kg, route intravenous; details: in vivo; method in brief: as §5
Detroit 551 [18] = assay: Selectivity index, ratio of IC50 for human Detroit 551 cells to IC50 for human SKHep cells; format: functional
DNA topoisomerase 1 = target: T2, DNA topoisomerase 1 (Homo sapiens, UniProt P11387); assay: Inhibition of human topoisomerase 1 assessed as decrease in pBR322 mobility on agarose gel by electrophoresis; method in brief: as §1
T2 sequence (P11387 whole entry): T1 sequence (whole entry)

[19] = Volume of distribution at steady state in CD1 mouse at 2 mg/ kg, iv; format: ADME, organism-based; parameters: dose 2 mg/ kg, route intravenous; details: in vivo, read-out: Vdss; method in brief: as §2
HeLa [20] = assay: Selectivity index, ratio of IC50 for human Detroit 551 cells to IC50 for human HeLa cells; format: functional

COc1ccc2c(c1)/C(=N\OCCN1CCCC1)c1c-2c(O)nc2ccccc12
inhibition (Homo sapiens): 60%
clearance [1]: 193 mL/min/kg
IC50 [2]: 8.26 µM
GI50 [3]: 0.79 µM
Activity [4]: 58%
Activity (Mus musculus [5]): Non-toxic
half-life [6]: 2.2 h
MRT [7]: 3.4 h
bioavailability [8]: 10.9%
inhibition [9]: 71%
GI50 [10]: 1.24 µM
Activity (Mus musculus [11]): Non-toxic
half-life [12]: 1.5 h
RatioGI50 (SAS): 14.81
GI50 (HeLa [13]; read-out: GI50): 0.23 µM
GI50 (HeLa [13]; read-out: pGI50 (converted)): 0.229 µM
GI50 (A549): 0.89 µM
MRT [14]: 1.1 h
GI50 (PC-3): 1.83 µM
Vd [15]: 25.5 L/kg
RatioGI50 (Detroit 551 [16]): 13.98
Activity (Mus musculus [17]): Non-toxic
RatioGI50 (Detroit 551 [18]): 10.03
IC50 (DNA topoisomerase 1): 3.76 µM
Vd [19]: 12.3 L/kg
RatioGI50 (HeLa [20]): 54.09
